Active and inactive are the calls of the source. The calls are words filed in the database; no cut-off is given here.
Legend:
Rattus norvegicus [1] = test: Evaluated for number of rats ovulating in an in vivo anti-ovulatory assay at dose(1000 microg); 7/8; assay type: functional, organism-based
Rattus norvegicus [2] = test: Evaluated for number of rats ovulating in an in vivo anti-ovulatory assay at dose(100 microg); 0/5; assay type: functional, organism-based
Rattus norvegicus [3] = test: Evaluated for number of rats ovulating in an in vivo anti-ovulatory assay at dose(50 microg); 1/4; assay type: functional, organism-based
Rattus norvegicus [4] = test: Evaluated for number of rats ovulating in an in vivo anti-ovulatory assay at dose (500 microg); 8/8; assay type: functional, organism-based
Rattus norvegicus [5] = test: Evaluated for number of rats ovulating in an in vivo anti-ovulatory assay at dose (500 microg); 7/8; assay type: functional, organism-based
Rattus norvegicus [6] = test: Evaluated for number of rats ovulating in an in vivo anti-ovulatory assay at dose(25 microg); 3/4; assay type: functional, organism-based
Rattus norvegicus [7] = test: Evaluated for number of rats ovulating in an in vivo anti-ovulatory assay at dose(50 microg); 0/6; assay type: functional, organism-based
[8] = target: T1, Gonadotropin-releasing hormone receptor (Rattus norvegicus, UniProt P30969); test: Competitive radioligand binding assay for rat Gonadotropin-releasing hormone receptor cells stably transfected in human HEK293
T1 sequence (P30969 whole entry): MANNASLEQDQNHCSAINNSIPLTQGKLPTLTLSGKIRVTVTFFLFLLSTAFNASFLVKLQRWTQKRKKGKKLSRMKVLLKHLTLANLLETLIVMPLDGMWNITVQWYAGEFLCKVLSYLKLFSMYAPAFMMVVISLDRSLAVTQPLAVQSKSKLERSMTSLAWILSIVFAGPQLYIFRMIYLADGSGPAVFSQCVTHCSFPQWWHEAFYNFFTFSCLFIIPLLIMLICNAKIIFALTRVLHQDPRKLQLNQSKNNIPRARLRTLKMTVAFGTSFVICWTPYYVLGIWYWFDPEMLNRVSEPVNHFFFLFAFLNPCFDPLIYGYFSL
In short: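 Membranes from HEK-293 cells stably expressing rat GnRH receptor (5% sucrose homogenate; nuclei removed at 3000g, membranes pelleted at 20000g, 4 °C), 7 µg protein in 10 mM Hepes pH 7.5, 150 mM NaCl, 0.1% BSA. Competitor at varying concentrations vs des-Gly10-[125I-Tyr5,DAla6,NMeLeu7,Pro9-NHEt]GnRH (~100 000 cpm), 90 min; PEI-coated GF/C filtration, PBS wash, γ counting. Ki by nonlinear least-squares fit; ≥3 independent experiments, mean ± SEM.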

Rattus norvegicus [9] = test: Evaluated for number of rats ovulating in an in vivo anti-ovulatory assay at dose (1000 microg); 3/8; assay type: functional, organism-based
Rattus norvegicus [10] = test: Evaluated for number of rats ovulating in an in vivo anti-ovulatory assay at dose (25 microg); 5/6; assay type: functional, organism-based
Rattus norvegicus [11] = test: Evaluated for number of rats ovulating in an in vivo anti-ovulatory assay at dose (100 microg); 6/11; assay type: functional, organism-based
Rattus norvegicus [12] = test: Evaluated for number of rats ovulating in an in vivo anti-ovulatory assay at dose (250 microg); 0/6; assay type: functional, organism-based
Rattus norvegicus [13] = test: Evaluated for number of rats ovulating in an in vivo anti-ovulatory assay at dose (100 microg); 2/9; assay type: functional, organism-based
Rattus norvegicus [14] = test: Evaluated for number of rats ovulating in an in vivo anti-ovulatory assay at dose (25 microg); 0/6; assay type: functional, organism-based
Rattus norvegicus [15] = test: Evaluated for number of rats ovulating in an in vivo anti-ovulatory assay at dose (10 microg); 10/10; assay type: functional, organism-based
Rattus norvegicus [16] = test: Evaluated for number of rats ovulating in an in vivo anti-ovulatory assay at dose (250 microg); 5/9; assay type: functional, organism-based
Rattus norvegicus [17] = test: Evaluated for number of rats ovulating in an in vivo anti-ovulatory assay at dose (500 microg); 4/8; assay type: functional, organism-based

## CC(=O)N[C@H]1CC(=O)N[C@H](C(=O)N[C@@H](CO)C(=O)N[C@@H](Cc2ccc(O)cc2)C(=O)N[C@H](Cc2ccc3ccccc3c2)C(=O)N[C@H](CC(C)C)C(=O)N[C@@H](CCCN=C(N)N)C(=O)N2CCC[C@H]2C(=O)N[C@H](C)C(N)=O)CNC(=O)[C@@H](Cc2ccc(Cl)cc2)NC1=O
Rattus norvegicus [1]
  Activity: inactive

## CC(=O)N[C@H]1CCC(=O)N[C@@H](C(=O)N[C@@H](CO)C(=O)N[C@@H](Cc2ccc(O)cc2)C(=O)N[C@H](Cc2ccc3ccccc3c2)C(=O)N[C@H](CC(C)C)C(=O)N[C@@H](CCCN=C(N)N)C(=O)N2CCC[C@H]2C(=O)N[C@H](C)C(N)=O)CCCCNC(=O)[C@@H](Cc2ccc(Cl)cc2)NC1=O
Rattus norvegicus [2]
  Activity: Active
Rattus norvegicus [3]
  Activity: Active

## CC(=O)N[C@H]1CCC(=O)N[C@@H](C(=O)N[C@@H](CO)C(=O)N[C@@H](Cc2ccc(O)cc2)C(=O)N[C@H](CCCN=C(N)N)C(=O)N[C@H](CC(C)C)C(=O)N[C@@H](CCCN=C(N)N)C(=O)N2CCC[C@H]2C(=O)N[C@H](C)C(N)=O)CCCCNC(=O)[C@@H](Cc2ccc(Cl)cc2)NC1=O
Rattus norvegicus [4]
  Activity: inactive

## CC(=O)N[C@H]1CC(=O)N[C@@H](C)C(=O)N[C@@H](C(=O)N[C@@H](CO)C(=O)N[C@@H](Cc2ccc(O)cc2)C(=O)N[C@H](CCCN=C(N)N)C(=O)N[C@H](CC(C)C)C(=O)N[C@@H](CCCN=C(N)N)C(=O)N2CCC[C@H]2C(=O)N[C@H](C)C(N)=O)CCCNC(=O)[C@@H](Cc2ccc(Cl)cc2)NC1=O
Rattus norvegicus [5]
  Activity: inactive

## CC(=O)N[C@H]1CC(=O)NCCC(=O)N[C@@H](C(=O)N[C@@H](CO)C(=O)N[C@@H](Cc2ccc(O)cc2)C(=O)N[C@H](Cc2ccc3ccccc3c2)C(=O)N[C@H](CC(C)C)C(=O)N[C@@H](CCCN=C(N)N)C(=O)N2CCC[C@H]2C(=O)N[C@H](C)C(N)=O)CNC(=O)[C@@H](Cc2ccc(Cl)cc2)NC1=O
Rattus norvegicus [6]
  Activity: inactive
Rattus norvegicus [7]
  Activity: Active

## CC(=O)NC1CCCNC(=O)CCNC(=O)C[C@@H](C(=O)N[C@@H](CO)C(=O)N[C@@H](Cc2ccc(O)cc2)C(=O)N[C@H](Cc2ccc3ccccc3c2)C(=O)N[C@H](CC(C)C)C(=O)NC(CCCN=C(N)N)C(=O)N2CCC[C@H]2C(=O)N[C@H](C)C(N)=O)NC(=O)[C@@H](Cc2ccc(Cl)cc2)NC1=O (stereo in doubt)
[8]
  Ki: 2.2 nM
Rattus norvegicus [9]
  Activity: Weak activity

## CC(=O)N[C@H]1CC(=O)NCCCC(=O)N[C@@H](C(=O)N[C@@H](CO)C(=O)N[C@@H](Cc2ccc(O)cc2)C(=O)N[C@H](Cc2ccc3ccccc3c2)C(=O)N[C@H](CC(C)C)C(=O)N[C@@H](CCCN=C(N)N)C(=O)N2CCC[C@H]2C(=O)N[C@H](C)C(N)=O)CNC(=O)[C@@H](Cc2ccc(Cl)cc2)NC1=O
Rattus norvegicus [10]
  Activity: inactive
Rattus norvegicus [11]
  Activity: Weak activity

## CC(=O)N[C@H]1CC(=O)N[C@@H](C)C(=O)N[C@@H](C(=O)N[C@@H](CO)C(=O)N[C@@H](Cc2ccc(O)cc2)C(=O)N[C@H](Cc2ccc3ccccc3c2)C(=O)N[C@H](CC(C)C)C(=O)N[C@@H](CCCN=C(N)N)C(=O)N2CCC[C@H]2C(=O)N[C@H](C)C(N)=O)CCCNC(=O)[C@@H](Cc2ccc(Cl)cc2)NC1=O
Rattus norvegicus [12]
  Activity: Active
Rattus norvegicus [13]
  Activity: Weak activity

## CC(=O)N[C@H]1CC(=O)NCC(=O)N[C@@H](C(=O)N[C@@H](CO)C(=O)N[C@@H](Cc2ccc(O)cc2)C(=O)N[C@H](Cc2ccc3ccccc3c2)C(=O)N[C@H](CC(C)C)C(=O)N[C@@H](CCCN=C(N)N)C(=O)N2CCC[C@H]2C(=O)N[C@H](C)C(N)=O)CCCNC(=O)[C@@H](Cc2ccc(Cl)cc2)NC1=O
Rattus norvegicus [14]
  Activity: Active
Rattus norvegicus [15]
  Activity: inactive

## CC(=O)N[C@H]1CC(=O)N[C@H](C)C(=O)N[C@@H](C(=O)N[C@@H](CO)C(=O)N[C@@H](Cc2ccc(O)cc2)C(=O)N[C@H](Cc2ccc3ccccc3c2)C(=O)N[C@H](CC(C)C)C(=O)N[C@@H](CCCN=C(N)N)C(=O)N2CCC[C@H]2C(=O)N[C@H](C)C(N)=O)CCCNC(=O)[C@@H](Cc2ccc(Cl)cc2)NC1=O
Rattus norvegicus [16]
  Activity: Weak activity
Rattus norvegicus [17]
  Activity: Weak activity

## CC(=O)N[C@@H]1CC(=O)NCCC(=O)NCCC[C@H](C(=O)N[C@@H](CO)C(=O)N[C@@H](Cc2ccc(O)cc2)C(=O)N[C@H](Cc2ccc3ccccc3c2)C(=O)N[C@@H](CC(C)C)C(=O)N[C@@H](CCCN=C(N)N)C(=O)N2CCC[C@H]2C(=O)N[C@H](C)C(N)=O)NC(=O)[C@@H](Cc2ccc(Cl)cc2)NC1=O
[8]
  Ki: 0.17 nM

## CC(=O)N[C@@H]1CCC(=O)NCC[C@H](C(=O)N[C@@H](CO)C(=O)N[C@@H](Cc2ccc(O)cc2)C(=O)N[C@H](Cc2ccc3ccccc3c2)C(=O)N[C@@H](CC(C)C)C(=O)N[C@@H](CCCN=C(N)N)C(=O)N2CCC[C@H]2C(=O)N[C@H](C)C(N)=O)NC(=O)[C@@H](Cc2ccc(Cl)cc2)NC1=O
[8]
  Ki: 0.31 nM

## CC(=O)N[C@@H]1CC(=O)N[C@H](C)C(=O)NCCC[C@H](C(=O)N[C@@H](CO)C(=O)N[C@@H](Cc2ccc(O)cc2)C(=O)N[C@H](Cc2ccc3ccccc3c2)C(=O)N[C@@H](CC(C)C)C(=O)N[C@@H](CCCN=C(N)N)C(=O)N2CCC[C@H]2C(=O)N[C@H](C)C(N)=O)NC(=O)[C@@H](Cc2ccc(Cl)cc2)NC1=O
[8]
  Ki: 2.4 nM
